Test results published in ChEMBL document CHEMBL1240328, “Selective compounds define Hsp90 as a major inhibitor of apoptosis in small-cell lung cancer” (Nat Chem Biol, 2007).
The source made the active and inactive calls.

Columns and labels:
[1] = molecular target: Heat shock protein HSP 90-beta (Homo sapiens) (UniProt P08238); assay: Inhibition of HSP90-mediated antiapoptotic activity in human WBA cells assessed as induction of cell growth arrest at 10 after 96 hrs by propidium iodide staining-based flow cytometry
NCI-H417 [2] = assay: Anticancer activity against human NCI-N417 cells xenografted in ip dosed athymic mouse assessed as decrease in tumor Akt activity administered daily for 5 consecutive days measured after 12 hrs post last dose by immunohistochemistry; assay type: functional, organism-based
Procedure, shortened: (§1)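 Nude athymic (nu/nu) mice carrying NCI-N417 xenografts (cells injected with Matrigel), treated once tumors were 7–9 mm in diameter. Dosing was five consecutive daily i.p. doses of 100 mg kg–1, and mice were killed 12 h after the last dose (n = 2). Tumors were analyzed by immunohistochemistry for cleaved caspase-3, Ki-67 and p-Akt, with vehicle-treated tumors as comparison.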

[3] = molecular target: Heat shock protein HSP 90-beta (Homo sapiens) (UniProt P08238); assay: Inhibition of HSP90-mediated proliferation of human NCI-H146 cells at 0.3 to 0.5 uM after 72 to 96 hrs by intracellular ATP level assay
[4] = molecular target: Heat shock protein HSP 90-beta (Homo sapiens) (UniProt P08238); assay: Inhibition of HSP90-mediated proliferation of human NCI-H69 cells at 0.3 to 0.5 uM after 72 to 96 hrs by intracellular ATP level assay
[5] = molecular target: Heat shock protein HSP 90-beta (Homo sapiens) (UniProt P08238); assay: Inhibition of HSP90-mediated proliferation of human NCI-N417 cells at 0.3 to 0.5 uM after 72 to 96 hrs by sulforhodamine B assay; assay type: cell-based; conditions: NCI-H417
[6] = molecular target: Heat shock protein HSP 90-beta (Homo sapiens) (UniProt P08238); assay: Binding affinity to HSP90 in human NCI-H510 cells after 24 hrs by fluorescence polarization assay; assay type: cell-based
[7] = Drug level in tumor of human NCI-N417 cell-xenograft athymic mouse model at 75 mg/kg, ip administered as single dose after 6 hrs by HPLC/MS/MS analysis; assay type: ADME, organism-based, Neoplasm; set-up: dose 75 mg/kg, route intraperitoneal; conditions: in vivo
Procedure, shortened: (§2)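 Nude mice bearing NCI-N417 xenografts received a single i.p. dose of 75 mg kg–1. Animals (n = 3) were killed at set times from 3 to 36 h. Tumors and brains were harvested and halved, and tumor drug content was quantified by HPLC/MS/MS.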

[8] = molecular target: Heat shock protein HSP 90-beta (Homo sapiens) (UniProt P08238); assay: Inhibition of HSP90-mediated antiapoptotic activity in human H69AR cells assessed as induction of cell growth arrest at 10 after 96 hrs by propidium iodide staining-based flow cytometry
[9] = Drug level in tumor of human NCI-N417 cell-xenograft athymic mouse model at 75 mg/kg, ip administered as single dose after 24 hrs by HPLC/MS/MS analysis; assay type: ADME, organism-based, Neoplasm; set-up: dose 75 mg/kg, route intraperitoneal; conditions: in vivo; procedure, shortened: as §2
NCI-H417 [10] = assay: Anticancer activity against human NCI-N417 cells xenografted in athymic mouse assessed as decrease in tumor Akt activity at 75 mg/kg, ip administered daily for 5 consecutive days measured after 6 hrs post last dose by immunohistochemistry; assay type: functional, organism-based; set-up: dose 75 mg/kg
NCI-H417 [11] = assay: Anticancer activity against human NCI-N417 cells xenografted in athymic mouse assessed as tumor growth inhibition at nontoxic dose administered ip daily for 5 consecutive days measured on day 20 post tumor implantation; assay type: functional, organism-based
Procedure, shortened: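 Nude athymic mice (n = 4) bearing NCI-N417 tumors of V = 50–90 mm3 were dosed i.p. and tumor growth was monitored. Results are given as mean ± s.d.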

[12] = Drug level in tumor of human NCI-N417 cell-xenograft athymic mouse model at 75 mg/kg, ip administered as single dose after 8 hrs by HPLC/MS/MS analysis; assay type: ADME, organism-based, Neoplasm; set-up: dose 75 mg/kg, route intraperitoneal; conditions: in vivo; procedure, shortened: as §2
[13] = molecular target: Heat shock protein HSP 90-beta (Homo sapiens) (UniProt P08238); assay: Binding affinity to HSP90 in human NCI-H69 cells after 24 hrs by fluorescence polarization assay
[14] = Drug level in tumor of human NCI-N417 cell-xenograft athymic mouse model at 75 mg/kg, ip administered as single dose after 36 hrs by HPLC/MS/MS analysis; assay type: ADME, organism-based, Neoplasm; set-up: dose 75 mg/kg, route intraperitoneal; conditions: in vivo; procedure, shortened: as §2
[15] = molecular target: Heat shock protein HSP 90-beta (Homo sapiens) (UniProt P08238); assay: Inhibition of HSP90 in chemo-resistant human WBA cells at 100 uM after 24 hrs by fluorescence polarization assay; assay type: cell-based
Procedure, shortened: (§3)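 Competitive fluorescence polarization in lysates of H69AR, SKI-AC3 and WBA cells, prepared in HFB buffer pH 7.3 and normalized to Hsp90. Tracer was 3 nM Cy3B-geldanamycin, with incubation for 24 h at 4 °C. EC50 was defined as 50% tracer displacement.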

[16] = molecular target: Heat shock protein HSP 90-beta (Homo sapiens) (UniProt P08238); assay: Binding affinity to HSP90 in human SKBR3 cells after 24 hrs by fluorescence polarization assay; conditions: SK-BR-3
[17] = molecular target: Heat shock protein HSP 90-beta (Homo sapiens) (UniProt P08238); assay: Inhibition of HSP90 in chemo-resistant human SKI-AC3 cells at 100 uM after 24 hrs by fluorescence polarization assay; assay type: cell-based; procedure, shortened: as §3
[18] = molecular target: Heat shock protein HSP 90-beta (Homo sapiens) (UniProt P08238); assay: Binding affinity to HSP90 in human NCI-H146 cells after 24 hrs by fluorescence polarization assay; assay type: cell-based
[19] = molecular target: Heat shock protein HSP 90-beta (Homo sapiens) (UniProt P08238); assay: Inhibition of HSP90-mediated proliferation of human SKBR3cells after 72 hrs by sulforhodamine B assay
[20] = Drug level in tumor of human NCI-N417 cell-xenograft athymic mouse model at 75 mg/kg, ip administered as single dose after 12 hrs by HPLC/MS/MS analysis; assay type: ADME, organism-based, Neoplasm; set-up: dose 75 mg/kg, route intraperitoneal; conditions: in vivo; procedure, shortened: as §2
[21] = molecular target: Heat shock protein HSP 90-beta (Homo sapiens) (UniProt P08238); assay: Binding affinity to HSP90 in human NCI-H187 cells after 24 hrs by fluorescence polarization assay
[22] = molecular target: Heat shock protein HSP 90-beta (Homo sapiens) (UniProt P08238); assay: Inhibition of HSP90 in chemo-resistant human H69AR cells at 100 uM after 24 hrs by fluorescence polarization assay; assay type: cell-based; procedure, shortened: as §3
NCI-H417 [23] = assay: Anticancer activity against human NCI-N417 cells xenografted in ip dosed athymic mouse assessed as tumor caspase-3 cleavage administered daily for 5 consecutive days measured after 12 hrs post last dose by immunohistochemistry; assay type: functional, organism-based; procedure, shortened: as §1
[24] = molecular target: Heat shock protein HSP 90-beta (Homo sapiens) (UniProt P08238); assay: Inhibition of HSP90-mediated proliferation of human NCI-H526 cells at 0.3 to 0.5 uM after 72 to 96 hrs by sulforhodamine B assay; assay type: cell-based
[25] = molecular target: Heat shock protein HSP 90-beta (Homo sapiens) (UniProt P08238); assay: Inhibition of HSP90-mediated proliferation of human NCI-H187 cells at 0.3 to 0.5 uM after 72 to 96 hrs by intracellular ATP level assay
[26] = Drug level in tumor of human NCI-N417 cell-xenograft athymic mouse model at 75 mg/kg, ip administered as single dose after 3 hrs by HPLC/MS/MS analysis; assay type: ADME, organism-based, Neoplasm; set-up: dose 75 mg/kg, route intraperitoneal; conditions: in vivo; procedure, shortened: as §2
NCI-H417 [27] = assay: Anticancer activity against human NCI-N417 cells xenografted in athymic mouse assessed as decrease in tumor Akt activity at 75 mg/kg, ip administered as single dose measured after 36 hrs post dose by Western blot
[28] = molecular target: Heat shock protein HSP 90-beta (Homo sapiens) (UniProt P08238); assay: Binding affinity to HSP90 in human NCI-H209 cells after 24 hrs by fluorescence polarization assay; assay type: cell-based
[29] = molecular target: Heat shock protein HSP 90-beta (Homo sapiens) (UniProt P08238); assay: Inhibition of HSP90-mediated antiapoptotic activity in human SKI-AC3 cells assessed as induction of cell growth arrest at 10 after 96 hrs by propidium iodide staining-based flow cytometry
[30] = molecular target: Heat shock protein HSP 90-beta (Homo sapiens) (UniProt P08238); assay: Inhibition of HSP90-mediated proliferation of human NCI-H510 cells at 0.3 to 0.5 uM after 72 to 96 hrs by intracellular ATP level assay
[31] = molecular target: Heat shock protein HSP 90-beta (Homo sapiens) (UniProt P08238); assay: Inhibition of HSP90-mediated proliferation of human NCI-H209 cells at 0.3 to 0.5 uM after 72 to 96 hrs by intracellular ATP level assay
[32] = molecular target: Heat shock protein HSP 90-beta (Homo sapiens) (UniProt P08238); assay: Binding affinity to HSP90 in human NCI-N417 cells after 24 hrs by fluorescence polarization assay; assay type: cell-based; conditions: NCI-H417
[33] = molecular target: Heat shock protein HSP 90-beta (Homo sapiens) (UniProt P08238); assay: Binding affinity to HSP90 in human NCI-H526 cells after 24 hrs by fluorescence polarization assay; assay type: cell-based

Sequence of Heat shock protein HSP 90-beta (Homo sapiens) (P08238 whole entry): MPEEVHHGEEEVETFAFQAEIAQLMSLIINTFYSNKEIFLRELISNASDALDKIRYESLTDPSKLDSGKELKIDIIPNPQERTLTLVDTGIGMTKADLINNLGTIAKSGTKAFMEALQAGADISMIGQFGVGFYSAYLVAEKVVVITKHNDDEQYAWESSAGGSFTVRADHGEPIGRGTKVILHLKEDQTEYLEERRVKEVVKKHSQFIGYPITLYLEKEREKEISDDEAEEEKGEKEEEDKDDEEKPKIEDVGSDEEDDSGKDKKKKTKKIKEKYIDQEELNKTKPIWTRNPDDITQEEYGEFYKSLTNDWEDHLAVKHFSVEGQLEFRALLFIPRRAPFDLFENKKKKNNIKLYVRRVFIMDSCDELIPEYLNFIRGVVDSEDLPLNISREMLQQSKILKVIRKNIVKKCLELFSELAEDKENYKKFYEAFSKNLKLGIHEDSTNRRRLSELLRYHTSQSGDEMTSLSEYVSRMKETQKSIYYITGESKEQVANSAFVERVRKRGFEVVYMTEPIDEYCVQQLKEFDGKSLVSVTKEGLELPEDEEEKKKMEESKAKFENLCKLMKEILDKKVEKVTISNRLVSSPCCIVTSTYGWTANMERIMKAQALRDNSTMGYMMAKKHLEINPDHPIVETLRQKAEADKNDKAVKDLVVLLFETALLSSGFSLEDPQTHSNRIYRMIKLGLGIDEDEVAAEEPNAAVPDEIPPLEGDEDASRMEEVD

Q: With CC(C)NCCCn1c(Sc2cc3c(cc2I)OCO3)nc2c(N)ncnc21 [PU-H71] as the compound, how does the Activity [1] read?
A: Active

Q: What about the inhibition (NCI-H417 [2]) of the same compound?
A: Dose-dependent effect

Q: And the inhibition [3]?
A: 50%

Q: And the inhibition [4]?
A: 50%

Q: And the inhibition [5]?
A: 50%

Q: And the Activity [6]?
A: Active

Q: And the Drug uptake [7]?
A: Active

Q: What about the Activity [8] of the same compound?
A: Active

Q: What about the Drug uptake [9] of the same compound?
A: Active

Q: And the Activity (NCI-H417 [10])?
A: Active

Q: What about the inhibition (NCI-H417 [11]) of the same compound?
A: Active

Q: What about the Drug uptake [12] of the same compound?
A: Active

Q: And the Activity [13]?
A: Active

Q: What about the Drug uptake [14] of the same compound?
A: Active

Q: And the inhibition [15]?
A: Active

Q: And the Activity [16]?
A: Active

Q: And the inhibition [17]?
A: Active

Q: And the Activity [18]?
A: Active

Q: And the inhibition [19]?
A: Active

Q: And the Drug uptake [20]?
A: Active

Q: What about the Activity [21] of the same compound?
A: Active

Q: What about the inhibition [22] of the same compound?
A: Active

Q: And the Activity (NCI-H417 [23])?
A: Dose-dependent effect

Q: And the inhibition [24]?
A: 50%

Q: And the inhibition [25]?
A: 50%

Q: And the Drug uptake [26]?
A: Active

Q: What about the Activity (NCI-H417 [27]) of the same compound?
A: Active

Q: And the Activity [28]?
A: Active

Q: What about the Activity [29] of the same compound?
A: Active

Q: What about the inhibition [30] of the same compound?
A: 50%

Q: What about the inhibition [31] of the same compound?
A: 50%

Q: What about the Activity [32] of the same compound?
A: Active

Q: And the Activity [33]?
A: Active
